The source of these data is publication PMC9282716 (Cell reports, 2022).

For experiment [1], the system named is Hs68 cells. As to the kind of experiment: TR-FRET cAMP assay in normal fibroblast cell line Hs68. Type of experiment: cell-based, human. The note with it: 10 μM agonist, Hs68 fibroblasts. On the technique in general: Time-resolved FRET reads energy transfer from a long-lived donor to a nearby acceptor.
Experiment [2] concerns the target T1, EP2 receptor (Homo sapiens, UniProt P43116). As to the kind of experiment: cell-based. Type of experiment: cell-based.
Experiment [3] deals with EP2-deleted SK-N-AS cells. The experiment in a line: TR-FRET cAMP assay in EP2 knockout SK-N-AS cell lines. The experiment is classed as cell-based, human. Conditions: read-out: PGE2 EC50 for cAMP. In a few lines:
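EP2-knockout SK-N-AS lines were made with lentiCRISPRv2 sgRNAs, selected with puromycin (2 µg/mL) and verified by sequencing. […] After lysis with cAMP-d2 and anti-cAMP cryptate and 1 h at RT, TR-FRET was read (ex 340 nm; em 665/590 nm), n = 4. EC50 came from concentration–response curves.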

For experiment [4], the target named is T1, EP2 receptor. As to the kind of experiment: Cell-based TR-FRET cAMP assay in BE.

The pEC50 is the negative decadic logarithm of the EC50, by convention in mol/L.

pEC50: −log10 of the molar value. Like-named read-outs stand apart in the source and are kept apart here.

T1 sequence (P43116 whole entry): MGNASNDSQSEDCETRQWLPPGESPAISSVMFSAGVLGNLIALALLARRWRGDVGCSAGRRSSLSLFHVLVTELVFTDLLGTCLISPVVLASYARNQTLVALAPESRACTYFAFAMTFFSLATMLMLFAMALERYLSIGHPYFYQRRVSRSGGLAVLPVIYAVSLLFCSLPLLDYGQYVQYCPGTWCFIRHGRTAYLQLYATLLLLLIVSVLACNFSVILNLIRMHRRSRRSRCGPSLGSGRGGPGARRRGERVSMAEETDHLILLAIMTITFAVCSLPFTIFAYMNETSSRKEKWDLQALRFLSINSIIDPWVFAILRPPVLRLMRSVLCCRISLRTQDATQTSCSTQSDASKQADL

Regarding `O=C1CC[C@H](/C=C/[C@@H](O)Cc2ccccc2)N1CCCCCCc1nn[nH]n1` [CAY10598], the cAMP production entry in experiment [1] was “more cAMP production than EP2 agonist butaprost and PGE2”.

For the molecule `CCOc1c2c(c(OCC)c3ccccc13)C(=O)N(c1ccc(CC(=O)NS(=O)(=O)c3ccccc3)cc1)C2` [GW627368X], the “IC50, inhibition of PGE2-induced cAMP production” value in experiment [2] was “no effect”.

Take `CCCCC[C@H](O)/C=C/[C@H]1[C@H](O)CC(=O)[C@@H]1C/C=C\CCCC(=O)O` [PGE2, Prostaglandin E2]: the pEC50 is below 5.00 in experiment [3] (Homo sapiens, SK-N-AS) and below 5.00 in experiment [3] (EP2 KO2 SK-N-AS cell line).

In the case of `CCCC1([C@H](O)C/C=C/[C@H]2[C@H](O)CC(=O)[C@@H]2CCCCCCC(=O)OC)CCC1` [butaprost], the pEC50 in experiment [4] was 6.33; in experiment [2] (agonist EC50 for cAMP induction, SK-N-AS cells, n = 4) it was 6.77.
